# Results as given in ChEMBL document CHEMBL1124343 (J Med Chem, 1989).
# Target: T1, Adrenergic receptor alpha-1 (Rattus norvegicus, UniProt P15823+P23944+P43140)
# T1 sequence (P15823 whole entry): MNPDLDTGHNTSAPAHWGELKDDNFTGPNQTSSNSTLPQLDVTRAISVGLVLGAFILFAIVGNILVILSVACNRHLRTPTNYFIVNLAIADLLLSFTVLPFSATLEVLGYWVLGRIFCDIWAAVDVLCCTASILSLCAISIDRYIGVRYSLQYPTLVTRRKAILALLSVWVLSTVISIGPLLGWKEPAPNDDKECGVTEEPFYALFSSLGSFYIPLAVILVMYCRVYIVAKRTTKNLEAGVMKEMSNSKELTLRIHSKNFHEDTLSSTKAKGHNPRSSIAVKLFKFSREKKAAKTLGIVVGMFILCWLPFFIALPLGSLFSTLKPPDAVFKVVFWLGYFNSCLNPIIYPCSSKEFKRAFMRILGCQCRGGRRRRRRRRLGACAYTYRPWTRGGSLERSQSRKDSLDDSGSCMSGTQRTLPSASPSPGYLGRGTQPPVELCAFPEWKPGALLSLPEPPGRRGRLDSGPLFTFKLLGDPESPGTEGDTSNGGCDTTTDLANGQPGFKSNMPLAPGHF
# T1 sequence (P23944 whole entry): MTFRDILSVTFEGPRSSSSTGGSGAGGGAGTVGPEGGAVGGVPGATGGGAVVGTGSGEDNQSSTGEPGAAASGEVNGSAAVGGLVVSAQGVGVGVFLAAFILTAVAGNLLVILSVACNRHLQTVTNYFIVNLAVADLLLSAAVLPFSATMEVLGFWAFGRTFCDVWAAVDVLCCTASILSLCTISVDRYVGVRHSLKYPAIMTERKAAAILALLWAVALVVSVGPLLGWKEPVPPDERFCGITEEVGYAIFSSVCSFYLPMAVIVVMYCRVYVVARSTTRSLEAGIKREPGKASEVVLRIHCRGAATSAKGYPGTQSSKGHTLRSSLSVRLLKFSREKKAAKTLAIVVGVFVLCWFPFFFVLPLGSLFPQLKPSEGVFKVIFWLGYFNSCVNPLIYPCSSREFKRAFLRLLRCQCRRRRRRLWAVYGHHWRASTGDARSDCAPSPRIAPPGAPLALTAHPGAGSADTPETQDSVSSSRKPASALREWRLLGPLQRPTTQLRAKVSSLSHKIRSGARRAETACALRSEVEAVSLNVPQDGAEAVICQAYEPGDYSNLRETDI
# T1 sequence (P43140 whole entry): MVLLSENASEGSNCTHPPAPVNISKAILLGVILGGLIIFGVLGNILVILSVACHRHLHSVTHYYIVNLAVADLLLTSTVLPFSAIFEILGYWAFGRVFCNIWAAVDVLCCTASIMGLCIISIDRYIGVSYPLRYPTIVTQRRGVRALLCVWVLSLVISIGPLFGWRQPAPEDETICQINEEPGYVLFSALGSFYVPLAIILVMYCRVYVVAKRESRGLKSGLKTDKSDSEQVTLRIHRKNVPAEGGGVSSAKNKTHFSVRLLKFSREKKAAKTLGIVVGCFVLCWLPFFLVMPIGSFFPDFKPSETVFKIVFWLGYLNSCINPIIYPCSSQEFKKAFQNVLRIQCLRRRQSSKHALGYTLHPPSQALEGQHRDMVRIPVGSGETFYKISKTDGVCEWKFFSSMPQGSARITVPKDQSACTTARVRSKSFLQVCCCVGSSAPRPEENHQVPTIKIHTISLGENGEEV
# Test: Compound is evaluated for its ability to compete with [3H]prazosin for binding to Alpha-1 adrenergic receptor sites on rat cerebral cortical membranes at 10 nM concentration
# Conditions: not given
row,SMILES,-Log IC50
1,COc1cc2nc(N3CCN(C(=O)C4=CC5C=CC4CC5)CC3)nc(N)c2cc1OC (stereo unspecified),8.12
2,COc1cc2nc(N3CCN(C(=O)C4CC5C=CC4C5)CC3)nc(N)c2cc1OC (stereo unspecified),8.8

# Target: T1, Adrenergic receptor alpha-1
# Test: Compound is evaluated for its ability to compete with [3H]prazosin for binding to Alpha-1 adrenergic receptor sites on rat cerebral cortical membranes at 100 nM concentration
# Conditions: not given
row,SMILES,-Log IC50
1,COc1cc2nc(N3CCN(C(=O)C4OC4c4ccccc4)CC3)nc(N)c2cc1OC (stereo unspecified),7.88

# Target: Adrenergic receptor alpha-1 (Rattus norvegicus) (UniProt P15823+P23944+P43140)
# Test: Irreversible action of compound towards Alpha-1 adrenergic receptor on rat cerebral cortical membranes was determined at 1000 nM concentration
# Type: cell membranes
# Conditions: Membrane
# Outline: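 Cortical membranes in Tris/MgCl2 buffer were preincubated 1 h at 30 °C with compound or buffer alone. Isothiocyanates were run in 50 mM phosphate with 1 mM EDTA, pH 7. Membranes were diluted, kept 10 min on ice and washed by four centrifugations. […] Bmax came from Scatchard plots, at least 3 experiments.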
row,SMILES,Decrease in Bmax [%]
1,COC(=O)/C=C/C=C/C(=O)N1CCN(c2nc(N)c3cc(OC)c(OC)cc3n2)CC1,0

# Target: T1, Adrenergic receptor alpha-1
# Test: Binding affinity at Alpha-1 adrenergic receptor sites on rat cerebral cortical membranes by [3H]prazosin displacement.
# Conditions: not given
# Outline: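 Rat cortex membranes were washed and resuspended in 50 mM Tris pH 7.4 with 10 mM MgCl2, about 200–300 μg protein per tube. […] Nonspecific binding used 10 μM phentolamine. Tubes were run in duplicate, IC50 came from displacement curves, and there were 3–5 experiments or duplicate experiments.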
row,SMILES,-Log IC50
1,COc1cc2nc(N3CCN(S(=O)(=O)c4ccc(C)cc4)CC3)nc(N)c2cc1OC,7.94
2,COc1cc2nc(N3CCN(/C(S)=N/c4ccccc4)CC3)nc(N)c2cc1OC,11.16
3,COc1cc2nc(N3CCN(/C(S)=N/c4ccc(NC(=S)N5CC5)cc4)CC3)nc(N)c2cc1OC,7.01
4,COc1cc2nc(N3CCN(S(=O)(=O)c4cccs4)CC3)nc(N)c2cc1OC,7.47
5,COc1cc2nc(N3CCN(C(=O)C4CC4c4ccccc4)CC3)nc(N)c2cc1OC (stereo unspecified),9.29
6,COc1cc2nc(N3CCN(C(=O)c4ccc(N=C=S)c(I)c4)CC3)nc(N)c2cc1OC,7.29
7,COc1cc2nc(N3CCN(/C(S)=N/C4CCCCC4)CC3)nc(N)c2cc1OC,8.27
8,COc1cc2nc(N3CCN(/C(S)=N/c4ccc(N=[N+]=[N-])cc4)CC3)nc(N)c2cc1OC,7.7

# Other lines, results leading:
row,-Log IC50,SMILES
1,7.68,COc1cc2nc(N3CCN(C(=O)/C=C/c4cccc(F)c4)CC3)nc(N)c2cc1OC
2,7.9,COc1cc2nc(N3CCN(C(=O)COc4ccccc4)CC3)nc(N)c2cc1OC
3,7.31,COc1cc2nc(N3CCN(C(=O)c4ccc5ccccc5c4)CC3)nc(N)c2cc1OC
4,7.1,COc1cc2nc(N3CCN(C(=O)/C=C/c4ccc(Br)cc4)CC3)nc(N)c2cc1OC
5,7.9,COc1cc2nc(N3CCN(C(=O)/C=C/c4ccc(Cl)cc4)CC3)nc(N)c2cc1OC
6,7.06,COc1cc2nc(N3CCN(C(=O)/C=C/C(=O)c4ccccc4)CC3)nc(N)c2cc1OC
7,7.93,COc1cc2nc(N3CCN(C(=O)c4cccc(CCl)c4)CC3)nc(N)c2cc1OC
8,8.47,COc1cc2nc(N3CCN(C(=O)CCc4ccccc4)CC3)nc(N)c2cc1OC
9,7.56,COc1cc2nc(N3CCN(C(=O)Nc4ccccc4)CC3)nc(N)c2cc1OC

# Target: T1, Adrenergic receptor alpha-1
# Test: Compound is evaluated for its ability to compete with [3H]prazosin for binding to Alpha-1 adrenergic receptor sites on rat cerebral cortical membranes at 1000 nM concentration
# Conditions: not given
row,SMILES,-Log IC50
1,COC(=O)/C=C/C=C/C(=O)N1CCN(c2nc(N)c3cc(OC)c(OC)cc3n2)CC1,7.41

# Target: T1, Adrenergic receptor alpha-1
# Test: Displacement of [3H]prazosin binding to Alpha-1 adrenergic receptor sites on rat cerebral cortical membranes at 100 nM concentration
# Type: cell membranes, Membrane
# Conditions: not given
row,SMILES,-Log IC50
1,C/C=C/C=C/C(=O)N1CCN(c2nc(N)c3cc(OC)c(OC)cc3n2)CC1,8.36
2,COC(=O)/C=C/C(=O)Nc1ccc(/C=C/C(=O)N2CCN(c3nc(N)c4cc(OC)c(OC)cc4n3)CC2)cc1,7.53
3,COC(=O)/C=C/C(=O)Nc1ccc(CCCCC(=O)N2CCN(c3nc(N)c4cc(OC)c(OC)cc4n3)CC2)cc1,8.35
4,COc1cc2nc(N3CCN(C(=O)/C=C/c4ccc(NC(=O)CBr)cc4)CC3)nc(N)c2cc1OC,7.17
5,COc1cc2nc(N3CCN(C(=O)/C=C/c4ccc(N=C=S)cc4)CC3)nc(N)c2cc1OC,6.99
6,COc1ccc(/C=C/C(=O)N2CCN(c3nc(N)c4cc(OC)c(OC)cc4n3)CC2)cc1,8.47

# Now from value to molecule:
row,-Log IC50,SMILES
1,7.4,COc1cc2nc(N3CCN(C(=O)/C(F)=C/c4ccccc4)CC3)nc(N)c2cc1OC
2,9.16,COc1cc2nc(N3CCN(C(=O)/C=C/c4ccccc4)CC3)nc(N)c2cc1OC
3,7.64,COc1cc2nc(N3CCN(C(=O)/C=C/c4ccc(F)cc4)CC3)nc(N)c2cc1OC
